Shown are actives, neighbours in structure and some others; about 4.6% of the full set was active somewhere.
GPR7 antagonist = antagonists of human GPR7 (neuropeptides B/W receptor 1); P48145; 1.1% of 290,000 active; GPR7-expressing cells, fluorescence antagonist assay; inhibition, % at 4.4 µM; in the data active means inhibition above about 16%, passing the limit was not always enough;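 further: cells stimulated with the agonist NPW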
TAAR1 ag = agonists of human TAAR1; Q96RJ0; CHO RD-HGA16 TAAR1, Fluo-8 calcium fluorescence; vehicle wells 0%, saturating PEA agonist 100%; activation, % at 3 µM; 0.99% of 360,000 active; AID 624467;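 active means activation above the mean activation of all test compounds in the run plus 3 SD, cut at about 38% in these data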
Target sequence (Q96RJ0 whole entry, looked up): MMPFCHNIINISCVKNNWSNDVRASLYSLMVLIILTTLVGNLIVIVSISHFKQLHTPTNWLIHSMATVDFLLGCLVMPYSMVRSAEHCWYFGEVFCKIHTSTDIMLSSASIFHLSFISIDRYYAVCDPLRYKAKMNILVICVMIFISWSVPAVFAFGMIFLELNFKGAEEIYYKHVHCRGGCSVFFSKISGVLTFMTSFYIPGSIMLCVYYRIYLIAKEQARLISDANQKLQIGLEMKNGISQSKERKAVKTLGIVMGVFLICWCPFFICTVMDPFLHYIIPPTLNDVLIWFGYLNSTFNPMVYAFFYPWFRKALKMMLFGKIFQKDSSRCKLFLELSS
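System: CHO RD-HGA16 cells carrying human TAAR1 plus Gα16; Incubation: 17-24 h seeding, 75 min 37 °C dye, 30 min RT; Measured by: Fluo-8 fluorescence, 5 s baseline then 140 s kinetic read; Control set: DMSO and PEA EC100; Replication: single well for each compound.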
OX1R antag-1 = antagonists of human orexin 1 receptor. AID 434989. inhibition, % at 5 µM. O43613. CHO/OX1R cells, Fluo-8 calcium fluorescence, orexin A. 0.43% of 330,000 active;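 active means inhibition above its plate's threshold, mean inhibition of all tested compounds on the plate plus 3 SD, cut at about 37% in these data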
CHO parental Ca = counter-screen for OX1R antagonists: effect in parental CHO cells | 0.63% of 330,000 active | AID 463079 | inhibition, % at 5.6 µM | parental CHO-K1, ATP-induced calcium, Fluo-8 fluorescence;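 active means inhibition above that plate's mean sample inhibition plus 3 SD, cut at about 26% in these data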
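Test system: untransfected parental CHO cell line. Compound: one dose, 5.6 µM nominal. Detection: intracellular calcium via Fluo-8 no-wash fluorescent dye. Measure: % inhibition. Benchmarks: ATP-challenged DMSO wells low, unchallenged DMSO wells high.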
OX1R antag-2 = antagonists of human orexin 1 receptor (OX1R); inhibition, % at 6.6 µM; OX1R-expressing cells, FRET antagonist read-out; 1.8% of 330,000 active; in the data active means inhibition mostly above about 38%, no sharp cut-off; inactive means mostly below about 40%
TAAR1 antag = antagonists of human TAAR1 | Q96RJ0 | CHO RD-HGA16 TAAR1, Fluo-8 calcium fluorescence, antagonist | inhibition, % at 3 µM | 1.5% of 360,000 active;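 active means inhibition above a per-plate cutoff, the mean inhibition of test compounds on that plate plus 3 SD, cut at about 49% in these data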
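test system = CHO RD-HGA16 cells bearing hTAAR1 | replication = singlicate | controls = DMSO-only wells and EC80 β-PEA-stimulated wells | reagent = EC80 β-phenethylamine stimulus | read-out basis = percent inhibition of PEA-evoked calcium signal, max/basal emission ratio | schedule = seeding 17-24 h prior, 75-min 37 °C, 30-min RT dye loading | signal = kinetic Fluo-8 calcium fluorescence measurement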
TAAR1 ag conf = confirmation of human TAAR1 agonists | 82% of 2,400 active | CHO RD-HGA16 TAAR1, Fluo-8 calcium fluorescence; scaled: DMSO 0%, maximal phenethylamine 100% | shares compounds with TAAR1 ag | AID 651783 | activation, % at 3 µM;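 active means activation above a cutoff set at the run's mean compound activation plus 3 SD, cut at about 39% in these data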
Ga16 ag counter = nonselective agonist in parental cells, TAAR1 agonist counter-screen. shares compounds with TAAR1 ag. CHO-Ga16 parental, Fluo-8 calcium fluorescence; normalized to maximal ATP response, DMSO zero. activation, % at 3 µM. 50% of 2,400 active. AID 651787;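 active means activation above the run cutoff, the mean activation over all tested wells plus 3 SD, cut at about 12% in these data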
TAAR1 desensitize = TAAR1 response desensitization, agonist counter-screen; shares compounds with TAAR1 ag; CHO RD-HGA16 hTAAR1, Fluo-8 calcium, beta-PEA response inhibition; inhibition, % at 3 µM; 46% of 2,400 active;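 active means inhibition above the run cutoff, the mean inhibition of all test compounds plus 3 SD, cut at about 49% in these data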;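 further: beta-PEA stimulus applied at its EC80; loss of beta-PEA calcium signal after compound pretreatment read as receptor desensitization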
Ga16 nonsel ant = counter-screen for TAAR1 agonists: nonselective Ga16 antagonists | shares compounds with TAAR1 ag | CHO-Ga16 ATP-induced calcium, Fluo-8 fluorescence | inhibition, % at 3 µM | 39% of 2,400 active;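 active means inhibition above the plate's mean compound inhibition plus 3 SD, computed per plate, cut at about 22% in these data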
Large screens that a line does not name were inactive (follow-up assays come after a bar, where shown).

O=C(NCCc1cccs1)c1ccc(CS(=O)Cc2ccc(Cl)cc2)o1 (stereo not drawn)	TAAR1 ag 56 | TAAR1 ag conf 62 | Ga16 ag counter inactive | TAAR1 desensitize inactive | Ga16 nonsel ant inactive
Nc1nc(N)c(N=O)c(Nc2ccc(Cl)c(Cl)c2)n1	TAAR1 ag 109.0 (no result: GPR7 antagonist, OX1R antag-1, CHO parental Ca, OX1R antag-2) | TAAR1 ag conf 136.0 | Ga16 ag counter 58.3 | TAAR1 desensitize 70.9 | Ga16 nonsel ant inactive
O=C(CNC(=O)c1ccccc1Br)N/N=C/c1ccccc1O	TAAR1 ag 47 | TAAR1 ag conf 67 | Ga16 ag counter inactive | TAAR1 desensitize inactive | Ga16 nonsel ant inactive
COCCN1C[C@@H](CO)O[C@@H](n2cnc3c(NCC(C)C)ncnc32)C1	none (no result: GPR7 antagonist, OX1R antag-1, CHO parental Ca, OX1R antag-2)
CCOc1ccccc1N1CC(C(=O)N2CCOCC2)CC1=O (stereo not drawn)	none
COc1ccc(C(=O)CC(=O)C(=O)NCCc2cccc(C)c2)cc1	TAAR1 ag 84, TAAR1 antag 80 | TAAR1 ag conf 94 | Ga16 ag counter inactive | TAAR1 desensitize 84 | Ga16 nonsel ant inactive
C[C@@H](NC(=O)C(=O)c1c[nH]c2ccccc12)c1ccccc1	none (no result: GPR7 antagonist)
Cc1cc(Cl)nc(Cl)c1C(=O)NCCc1ccccc1	none (no result: GPR7 antagonist, TAAR1 ag, TAAR1 antag) | Ga16 ag counter inactive | Ga16 nonsel ant inactive
CC(=O)C1=CCC(c2ccccc2Cl)N(S(=O)(=O)c2ccc(C)cc2)C1 (stereo not drawn)	none (no result: GPR7 antagonist, OX1R antag-1, CHO parental Ca, OX1R antag-2)
Cc1cccc(Nc2ccc(C(=O)O)cc2[N+](=O)[O-])c1C	none
CC(C)CC(C(=O)NCC1CCCO1)N(C(=O)Cn1nnc(-c2ccc(F)cc2)n1)c1cccc(C(F)(F)F)c1 (stereo not drawn)	none
O=C1NCCN1CCNc1nc(NCc2ccccc2)nc2ccsc12	TAAR1 ag 89, TAAR1 antag 100 (no result: GPR7 antagonist, OX1R antag-1, CHO parental Ca, OX1R antag-2) | TAAR1 ag conf 95 | Ga16 ag counter 66 | TAAR1 desensitize 106 | Ga16 nonsel ant 93
O=c1c2ccccc2sn1-c1ccccc1	TAAR1 ag 54.5, CHO parental Ca 48.2, TAAR1 antag 50.4 | TAAR1 ag conf 38.1 | Ga16 ag counter 27.1 | TAAR1 desensitize inactive | Ga16 nonsel ant 32.0
Cc1cc(Cl)ccc1NC(=S)NCCc1ccc(S(N)(=O)=O)cc1	none (no result: GPR7 antagonist)
Cc1cccc(N2CCN(C3CCCCC3NS(=O)(=O)c3ccccc3)CC2C)c1 (stereo not drawn)	none (no result: TAAR1 ag, TAAR1 antag)
CN(C)S(=O)(=O)c1cccc(-n2sc3ccccc3c2=O)c1	TAAR1 ag 64.0 | TAAR1 ag conf 49.7 | Ga16 ag counter 34.1 | TAAR1 desensitize inactive | Ga16 nonsel ant 22.1
C[C@@H]1CN([C@@H](C)CO)C(=O)CCCn2cc(nn2)CO[C@H]1CN(C)C(=O)Nc1ccc2c(c1)OCCO2	none (no result: GPR7 antagonist, OX1R antag-1, CHO parental Ca, OX1R antag-2)
CC1(C)CC(=O)C(=CN2CCN(C(=O)c3ccco3)CC2)C(=O)C1	TAAR1 ag 54.0 (no result: OX1R antag-1, CHO parental Ca, OX1R antag-2) | TAAR1 ag conf 62.6 | Ga16 ag counter inactive | TAAR1 desensitize inactive | Ga16 nonsel ant inactive
Cc1ccc(Nc2nc(N)nc(N)c2N=O)cc1Cl	TAAR1 ag 75.5 (no result: GPR7 antagonist, OX1R antag-1, CHO parental Ca, OX1R antag-2) | TAAR1 ag conf 108.7 | Ga16 ag counter 29.3 | TAAR1 desensitize inactive | Ga16 nonsel ant inactive
c1ccc2c(c1)CCCC2C1=NCCN1 (stereo not drawn)	TAAR1 ag 91, TAAR1 antag 92 | TAAR1 ag conf 93 | Ga16 ag counter inactive | TAAR1 desensitize 97 | Ga16 nonsel ant inactive
COc1cc2ccccc2cc1C(=O)Nc1ccccc1Cl	none

Assay outcomes as filed in PubChem BioAssay.
